Series [1] concerns mcr isolates of K. pneumoniae and Escherichia coli. Description: MIC against mcr isolates. Type of series: cell-based. The note with it: mcr isolates (Table S4).
In series [2] the test system is polymyxin-resistant clinical isolates of P. aeruginosa, A. baumannii and K. pneumoniae. The series is described as follows: MIC by broth microdilution, polymyxin-resistant clinical isolates. Type of series: cell-based. A general note: In broth dilution the organism is exposed to a series of concentrations in liquid medium.
The test system of another series is human red blood cells. The series is described as follows: Haemolysis of human red blood cells. Format: cell-based. The conditions noted are these: concentrations up to 100 μg/mL.
For series [3], the system named is E. coli ATCC 25922 cells. Description: Inner membrane permeabilisation, SYTOX Green flow cytometry. Type of series: cell-based. The note with it: 1 h at 37°C.
The subject of series [4] is E. coli ATCC 25922 cells. The series is described as follows: Membrane depolarisation diSC3-5 assay. Format: cell-based. The note with it: 30 min incubation.
Series [5] is described as follows: Mouse nephrotoxicity model, kidney histopathology. The note with it: 12 mg/kg sc every 2 h, accumulated dose 72 mg/kg. Type of series: in vivo, mice.
A short description of series [6]: Carboxyfluorescein leakage from lipid vesicles. The conditions noted are these: vesicles containing lipid A. The method, boiled down:
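CF-loaded vesicles (50 mM CF; final lipid 5 µM) were made of POPC, POPC/POPG 4:1 or POPC/lipid A 4:1 in 10 mM HEPES pH 7.4 with 150 mM NaCl. Vesicles were exposed for 20 min to lipopeptide at 128–0.06 µg/mL. Leakage was read as CF de-quenching (ex 485 nm, em 520 nm).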

Series [7] deals with polymyxin-susceptible strains of P. aeruginosa and K. pneumoniae. Description: MIC by broth microdilution, polymyxin-susceptible strains. Type of series: cell-based.
The test system of series [8] is polymyxin-resistant P. aeruginosa strain FADDI-PA070. The series is described as follows: Static time-kill study. Type of series: cell-based. The note with it: for log10 CFU/mL kill: 32 μg/mL, 1–4 h polymyxin B, 0.5–6 h octapeptin C4; for antimicrobial effect in time-kill: 1 or 4 μg/mL.
The nature of series [9]: Acute toxicity after subcutaneous dose in mice. Type of series: in vivo. The conditions noted are these: subcutaneous dose of 40 mg/kg.
On the set-up of series [10]: species or system mice. The conditions noted are these: mouse, in vivo, iv, 10 mg/kg.
The format of series [11] is in vitro ADME. The conditions noted are these: rat.
The test system of series [12] is P. aeruginosa FADDI-PA070. Description: MIC against P. aeruginosa FADDI-PA070. Type of series: cell-based.

By MIC is commonly meant the least concentration at which growth counts as inhibited. A lower MIC goes with inhibition by little substance. colistin: the values for the minimum inhibitory concentration (MIC) in series [1], in [2] and in [7] were 4 to 16 µg/mL, 4 to 128 µg/mL and 0.25 to 1 µg/mL, respectively. Further, in the series on human red blood cells, the haemolysis entry is reported as “no detectable haemolysis”. For the same substance, in the series on E. coli ATCC 25922 cells [3], the “membrane disruption (SYTOX Green uptake)” value is “disrupted both the outer and inner membranes”. In addition, the membrane depolarisation result with E. coli ATCC 25922 cells [4] was “induced membrane depolarisation”. Moreover, the kidney histopathology lesions entry in series [5] was “severe Grade 1–2 lesions”. Also, in [6], the “leakage from lipid vesicles” value is given as “destabilised the membrane”. Moreover, in series [8], the “log10 CFU/mL kill” value was “poor killing activity”. For the same substance, in series [8], the “antimicrobial effect in time-kill” value is “no antimicrobial effect”.

Broadly, the half-life is the time needed for the level to fall by half in the phase considered. Lower therefore signals rapid decline. Take polymyxin B: the MIC is 4 to 16 µg/mL in series [1], 4 to 128 µg/mL in series [2], 0.25 to 1 µg/mL in [7] and at least 128 mg/L in series [12]. The acute toxic effects entry in series [9] is listed as “acute toxic effects”. In series [10], the half-life is listed as 3.6 h. The total clearance in series [10] was determined as 7.3 mL/min/kg. In the series with E. coli ATCC 25922 cells [3], the “membrane disruption (SYTOX Green uptake)” value was “disrupted both the outer and inner membranes”. Further, the membrane depolarisation entry with E. coli ATCC 25922 cells [4] is “induced membrane depolarisation”. Also, in series [11], the plasma protein binding amounted to 83%. In addition, in series [6], the “leakage from lipid vesicles” value is reported as “destabilised the membrane”. In addition, in [8], the “log10 CFU/mL kill” value is “six”. Besides, the “antimicrobial effect in time-kill” value in series [8] is “no antimicrobial effect”. For the same substance, the “final log10 CFU/mL reduction” value in series [8] (24 h, after regrowth) was “three”.

These data come from publication PMC6560181 (Cell chemical biology, 2018).
